The text below walks through data of ChEMBL document CHEMBL2203235, “Optimization of a natural product-based class of γ-secretase modulators” (J Med Chem, 2012).

The term IC50 denotes the concentration that inhibits the measured activity by half. The term Cmax denotes the peak of the concentration-time curve. One may read the bioavailability as dose-corrected exposure relative to a reference, in per cent. Low readings indicate little systemic uptake, high ones much systemic uptake. A word on the half-life: it is how long it takes for the measured level to halve. High values mean slow decline, low ones rapid decline. For orientation: clearance means a measure of how efficiently the substance is removed, as volume per time. Higher therefore signals efficient removal. One may read the Vd as the apparent volume that relates the amount in the body to the concentration in plasma or blood.

The nature of series [1]: Plasma concentration in CD1 mouse at 1 mg/kg, iv at 2 hrs. It counts as ADME, organism-based. Set-up: dose 1 mg/kg, route intravenous. The procedure, abridged: (§1)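 Screen of CNS penetration: CD-1 mice were dosed IV and plasma and brain concentrations were measured. Brain-to-plasma ratio was calculated, mostly at 6 h post dose, with one compound sampled at 2 h.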
Series [2] is described as follows: Ratio of drug uptake in brain to plasma in CD1 mouse at 1 mg/kg, iv at 2 hrs. The class given is ADME, organism-based. Further details: dose 1 mg/kg, route intravenous. The conditions noted are these: brain and plasma, read-out: BPR. Put shortly: as §1
A short description of series [3]: Modulation of gamma secretase in CHO-2B7 cells assessed as reduction in amyloid beta 40 level after 5 hrs by MSD ELISA. It counts as cell-based. The conditions noted are these: Cricetulus griseus, CHO-2B7, 5 h. Background: In an ELISA, binding on a coated surface is turned into a signal by an enzyme label.
Series [4] concerns Liver microsomes. Nature of the series: (§2) Metabolic stability in human liver microsomes assessed as compound remaining at 1 uM at 60 mins by LC/MS/MS analysis in absence of NADPH. The conditions noted are these: microsomes, 1 h, 1 µM. It counts as ADME, Microsome. Put shortly: (§3)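 Human liver microsomes were run without NADPH as a qualitative read of susceptibility to enzymatic hydrolysis. The read-out was percent parent remaining at 60 min.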
Background: Microsomes from liver hold many membrane-bound enzymes, among them those of drug oxidation.

A short description of series [5]: Drug uptake in CD1 mouse brain at 1 mg/kg, iv at 2 hrs. The class given is ADME, organism-based. Further details: dose 1 mg/kg, route intravenous. To be noted: read-out: Drug uptake. The procedure, abridged:
as §1

A short description of series [6]: Modulation of gamma secretase in CHO-2B7 cells assessed as reduction in amyloid beta 42 level after 5 hrs by MSD ELISA. The class given is cell-based. To be noted: Cricetulus griseus, CHO-2B7, 5 h.
The test system of series [7] is Liver microsomes. Nature of the series: Metabolic stability in human liver microsomes at 1 uM after 60 mins by LC/MS/MS analysis. To be noted: 1 h.
The nature of series [8]: Cmax in rat at 10 mg/kg, po. It counts as ADME, organism-based. Further details: dose 10 mg/kg, route oral. To be noted: in vivo.
A short description of series [9]: Ratio of drug uptake in brain to plasma in rat at 10 mg/kg, po at 6 hrs. It counts as ADME, organism-based. Set-up: dose 10 mg/kg, route oral. The conditions noted are these: brain and plasma, read-out: BPR.
Series [10] in a line: as §2. The class given is ADME, Microsome. To be noted: liver microsomes, read-out: Stability. Put shortly: as §3
Series [11] is described as follows: Oral bioavailability in rat at 10 mg/kg. The class given is ADME, organism-based. The conditions noted are these: in vivo.
Series [12] is described as follows: Half life in rat at 3 mg/kg, iv. The class given is ADME, organism-based. Set-up: dose 3 mg/kg, route intravenous. The conditions noted are these: in vivo.
A short description of series [13]: Clearance in rat at 3 mg/kg, iv. It counts as ADME, organism-based. Further details: dose 3 mg/kg, route intravenous. The conditions noted are these: in vivo.
Series [14] is described as follows: Volume of distribution in rat at 3 mg/kg, iv. It counts as ADME, organism-based. Set-up: dose 3 mg/kg, route intravenous. The conditions noted are these: in vivo.

A value given as a limit tells only on which side of the number the result lay.

For the compound `CC(C)[C@@H](OC(=O)N1CCC1)[C@H]1C[C@@H](C)[C@H]2[C@H](O1)[C@H](O)[C@@]1(C)[C@@H]3CC[C@H]4C(C)(C)[C@@H](O[C@H]5CNCCO5)CC[C@@]45C[C@@]35CC[C@]21C`, the concentration at 2 h in series [1] was determined as 326 nM; in series [5], 30 nM. In addition, in series [2], the Kp at 2 h was 0.09. The values for the 50% inhibitory concentration (IC50) in series [3] and in [6] were 7.9 µM and 0.26 µM, respectively. Moreover, the Stability in the series on Liver microsomes [4] is reported as 123%; with Liver microsomes [7] it was “Stable”.
`C[C@@H]1C[C@H]([C@H](O)C(C)(C)O)O[C@H]2[C@H]1[C@@]1(C)CC[C@@]34C[C@@]35CC[C@H](O[C@H]3CN([C@H]6CCNC6=O)CCO3)C(C)(C)[C@@H]5CC[C@H]4[C@]1(C)[C@H]2O`: the maximum concentration (Cmax) in series [8] was found to be 2200 nM. The Kp at 6 h in [9] was found to be 0.09. For the same compound, the remaining at 1 h, 1 µM in series [10] was found to be 85%. The bioavailability in [11] was > 100%. Further, in series [12], the half-life is 5 h. Besides, the clearance in [13] is 9.67 mL/min/kg. Also, in series [6], the 50% inhibitory concentration (IC50) is ≥ 20 µM. This compound also displayed a Vd in series [14] of 3.1 L/kg.
